Series [1] in a line: Drug metabolism in human hepatocytes assessed as formation of 2-mercapto-3-(4-((6-methoxy-1-methyl-1H-benzo[d]imidazol-2-yl)methoxy)phenyl)propanamide at 30 uM after 3 hrs by radio-HPLC/LC-MS/MS analysis in presence of NADPH-generating system and NADPH-generating system/SAM. Format: ADME, cell-based, Hepatocyte.
Series [2] in a line: Drug metabolism in human hepatocytes assessed as formation of 3-(4-((6-methoxy-1-methyl-1H-benzo[d]imidazol-2-yl)methoxy)phenyl)-2-(methylthio)propanoic acid at 30 uM after 3 hrs by radio-HPLC/LC-MS/MS analysis in presence of NADPH-generating system/SAM and UDPGA/SAM. It counts as ADME, cell-based, Hepatocyte.
The test system of series [3] is Liver microsome. In words: Drug metabolism in Sprague-Dawley rat liver microsomes assessed as formation of (2S,3S,4S,5R,6R)-6-((1-carboxy-2-(4-((6-methoxy-1-methyl-1H-benzo[d]imidazol-2-yl)methoxy)phenyl)ethylthio)carbonylamino)-3,4,5-trihydroxytetrahydro-2H-pyran-2-carboxylic acid at 20 uM after 4 hrs by radio-HPLC/LC-MS/MS analysis in presence of UDPGA and UDPGA/SAM. Format: ADME.

Series [4] addresses T1, Cytochrome P450 1A2 (Homo sapiens, UniProt P05177).
T1 sequence (P05177 whole entry): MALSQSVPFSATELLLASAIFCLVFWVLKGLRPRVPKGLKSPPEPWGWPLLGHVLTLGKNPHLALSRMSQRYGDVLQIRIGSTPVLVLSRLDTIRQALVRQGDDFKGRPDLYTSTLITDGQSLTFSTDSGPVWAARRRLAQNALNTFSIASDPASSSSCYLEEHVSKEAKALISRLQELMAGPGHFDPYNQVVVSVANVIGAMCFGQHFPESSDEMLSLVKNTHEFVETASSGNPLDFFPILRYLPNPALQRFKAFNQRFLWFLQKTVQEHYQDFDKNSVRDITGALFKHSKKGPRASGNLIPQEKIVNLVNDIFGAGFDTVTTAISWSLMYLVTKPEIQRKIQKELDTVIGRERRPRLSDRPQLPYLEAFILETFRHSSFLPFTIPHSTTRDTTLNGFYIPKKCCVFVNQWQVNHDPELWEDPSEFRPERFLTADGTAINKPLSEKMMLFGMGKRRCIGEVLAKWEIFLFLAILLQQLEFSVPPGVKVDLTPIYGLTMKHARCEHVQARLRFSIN
In words: Activity of human CYP1A2 expressed in microsomes isolated from baculovirus infected insect cell assessed as enzyme-mediated 3-(4-((6-methoxy-1-methyl-1H-benzo[d]imidazol-2-yl)methoxy)phenyl)-2-(methylthio)propanoic acid formation at 20 uM after 2 hrs by radio-HPLC/LC-MS/MS analysis in presence of NADPH-generating system/SAM and UDPGA/SAM. Format: ADME.

In series [5] the target is T2, Cytochrome P450 2C8 (Homo sapiens, UniProt P10632).
T2 sequence (P10632 whole entry): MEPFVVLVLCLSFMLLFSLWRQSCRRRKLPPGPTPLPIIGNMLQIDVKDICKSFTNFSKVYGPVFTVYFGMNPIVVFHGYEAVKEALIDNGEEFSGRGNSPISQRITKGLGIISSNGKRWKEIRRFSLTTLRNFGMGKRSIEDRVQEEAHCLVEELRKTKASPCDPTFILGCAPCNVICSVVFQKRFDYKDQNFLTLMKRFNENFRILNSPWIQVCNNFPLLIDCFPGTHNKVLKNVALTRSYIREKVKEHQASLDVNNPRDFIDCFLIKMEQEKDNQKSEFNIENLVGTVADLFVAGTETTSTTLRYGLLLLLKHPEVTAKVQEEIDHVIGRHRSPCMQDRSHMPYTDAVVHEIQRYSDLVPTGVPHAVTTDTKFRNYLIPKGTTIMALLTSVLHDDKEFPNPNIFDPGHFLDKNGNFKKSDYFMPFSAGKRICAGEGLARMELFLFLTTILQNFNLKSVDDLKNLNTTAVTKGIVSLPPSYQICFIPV
In words: Activity of human CYP2C8 expressed in microsomes isolated from baculovirus infected insect cell assessed as enzyme-mediated (2S,3S,4S,5R,6R)-3,4,5-trihydroxy-6-(5-(4-((6-methoxy-1-methyl-1H-benzo[d]imidazol-2-yl)methoxy)benzyl)-2,4-dioxothiazolidin-3-yl)tetrahydro-2H-pyran-2-carboxylic acid formation at 20 uM after 2 hrs by radio-HPLC/LC-MS/MS analysis in presence of UDPGA and UDPGA/SAM. It counts as ADME.

Series [6] addresses T2, Cytochrome P450 2C8. In words: Activity of human CYP2C8 expressed in microsomes isolated from baculovirus infected insect cell assessed as enzyme-mediated 3-(4-((6-methoxy-1-methyl-1H-benzo[d]imidazol-2-yl)methoxy)phenyl)-2-(methylthio)propanamide formation at 20 uM after 2 hrs by radio-HPLC/LC-MS/MS analysis in presence of NADPH-generating system/SAM. Format: ADME.
Series [7] deals with Cytochrome P450 2D6 (Homo sapiens, UniProt P10635). In words: Activity of human CYP2D6 expressed in microsomes isolated from baculovirus infected insect cell assessed as enzyme-mediated compound formation treated with [14C]-rivoglitazone at 20 uM after 2 hrs by radio-HPLC/LC-MS/MS analysis in presence of NADPH-generating system. Format: ADME. The method in brief: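 Baculovirus-insect-cell microsomes expressing the human CYP (1 mg/ml protein) were incubated with [14C]rivoglitazone (20 μM) in 50 mM potassium phosphate (pH 7.4) or 100 mM Tris-HCl (pH 7.5) with an NADPH-generating system (2 mM NADP+, 20 mM glucose 6-phosphate, 2 units/ml G6PDH, 10 mM MgCl2) for 2 h at 37°C. Insect-cell control supersomes served as the control. Reactions were stopped with acetonitrile, and the concentrated supernatants were analysed by radio-HPLC, LC-MS and LC-MS/MS.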

For series [8], the target named is T3, UDP-glucuronosyltransferase 1A3 (Homo sapiens, UniProt P35503).
T3 sequence (P35503 whole entry): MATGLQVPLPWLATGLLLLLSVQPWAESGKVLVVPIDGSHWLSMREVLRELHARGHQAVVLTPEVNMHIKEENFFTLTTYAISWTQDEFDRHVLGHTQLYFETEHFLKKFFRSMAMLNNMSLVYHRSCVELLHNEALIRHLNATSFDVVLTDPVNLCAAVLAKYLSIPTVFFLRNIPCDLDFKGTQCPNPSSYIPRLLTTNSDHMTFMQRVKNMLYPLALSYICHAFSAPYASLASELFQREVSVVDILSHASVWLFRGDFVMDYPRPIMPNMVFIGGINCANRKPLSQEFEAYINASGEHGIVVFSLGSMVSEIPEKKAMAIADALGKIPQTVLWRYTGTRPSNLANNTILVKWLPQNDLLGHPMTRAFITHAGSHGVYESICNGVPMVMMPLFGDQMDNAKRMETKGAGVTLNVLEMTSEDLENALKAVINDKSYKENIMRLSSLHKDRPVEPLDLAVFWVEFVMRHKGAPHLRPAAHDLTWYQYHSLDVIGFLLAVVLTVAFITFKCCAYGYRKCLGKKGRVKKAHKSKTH
In words: Activity of human UGT1A3 expressed in microsomes isolated from baculovirus infected insect cell assessed as enzyme-mediated compound formation treated with [14C]-rivoglitazone at 20 uM after 4 hrs by radio-HPLC/LC-MS/MS analysis in presence of UDPGA, UDPGA/SAM.

Cytochrome P450 2D6, sequence (P10635 whole entry): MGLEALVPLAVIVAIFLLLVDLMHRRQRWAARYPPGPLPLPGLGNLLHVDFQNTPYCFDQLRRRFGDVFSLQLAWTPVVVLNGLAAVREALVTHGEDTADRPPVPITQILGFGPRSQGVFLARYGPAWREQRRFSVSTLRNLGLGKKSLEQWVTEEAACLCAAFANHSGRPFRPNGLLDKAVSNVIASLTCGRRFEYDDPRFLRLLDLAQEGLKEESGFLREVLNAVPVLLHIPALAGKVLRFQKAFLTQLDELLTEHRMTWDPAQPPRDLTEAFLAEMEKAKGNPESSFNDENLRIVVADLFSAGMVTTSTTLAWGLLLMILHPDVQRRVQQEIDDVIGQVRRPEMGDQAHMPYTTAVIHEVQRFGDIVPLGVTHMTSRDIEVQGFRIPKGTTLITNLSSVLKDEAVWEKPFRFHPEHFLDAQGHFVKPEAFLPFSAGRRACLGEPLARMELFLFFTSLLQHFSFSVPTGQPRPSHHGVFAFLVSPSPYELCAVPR

Regarding `COc1ccc2nc(COc3ccc(C[14CH]4SC(=O)NC4=O)cc3)n(C)c2c1.Cl` (racemic), the Drug metabolism result was “metabolite_not_detected” in series [1]; “metabolite_not_detected” in series [2]; “metabolite_detected” in series [3]; “metabolite_not_detected” in series [4]; “metabolite_not_detected” in series [5]; “metabolite_not_detected” in series [6].
With `COc1ccc2nc(COc3ccc(CC(S)C(=O)O)cc3)n(C)c2c1` (stereo not drawn), the Drug metabolism result in series [7] and in series [8] was “metabolite_detected” in each case.

The record behind these values is ChEMBL document CHEMBL3526048, “In vitro metabolism of rivoglitazone, a novel peroxisome proliferator-activated receptor γ agonist, in rat, monkey, and human liver microsomes and freshly isolated hepatocytes” (Drug Metab Dispos, 2011).
